KDM4C inh: inhibitors of human demethylase GASC-1 KDM4C | GST-KDM4C 2-372, H3K9me3 peptide, LANCE TR-FRET | inhibition, % at 12.5 µM | 96,000 compounds, 0.15% hits | AID 720574;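 active means mean replicate inhibition above about 25%, with at least 55% of replicates also reaching it, limit read from the data, passing the limit was not always enough; inconclusive means only one of those two conditions met; inactive means neither condition met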
Target sequence (Q9H3R0 2-372 limits assumed): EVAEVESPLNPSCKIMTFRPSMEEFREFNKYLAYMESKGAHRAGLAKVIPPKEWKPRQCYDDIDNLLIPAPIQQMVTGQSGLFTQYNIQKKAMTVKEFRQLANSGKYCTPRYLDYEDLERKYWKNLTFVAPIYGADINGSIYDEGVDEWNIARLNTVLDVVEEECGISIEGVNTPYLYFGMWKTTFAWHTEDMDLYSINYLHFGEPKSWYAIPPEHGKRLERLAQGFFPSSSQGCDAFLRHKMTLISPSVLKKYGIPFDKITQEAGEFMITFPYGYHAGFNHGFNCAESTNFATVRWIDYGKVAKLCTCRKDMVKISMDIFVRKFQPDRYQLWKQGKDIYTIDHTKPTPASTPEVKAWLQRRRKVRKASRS
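Assay system: GST-GASC-1 enzyme fragment 2-372 | Amount: 10 nM enzyme | Medium: HEPES buffer, pH 7.5, plus ascorbate | Reagent: H3K9me3 peptide substrate, Fe(II), 2-oxoglutarate | Doses: Single-point compound screen | Incubation: 30 min demethylation and 1 h detection at room temperature | Measured by: LANCE TR-FRET, excitation 340 nm, emissions 618 and 671 nm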
Pf Dd2 growth: blocks growth of Plasmodium falciparum Dd2 parasites; P. falciparum Dd2 growth, SYBR Green, 72 h; active compounds read low; 94,000 compounds, 2.3% hits; activity change, % at 10 µM; in the data active means activity change below about -80%; inconclusive means no clear call, values can overlap the other calls
T cruzi growth-1: inhibitors of T. cruzi proliferation. 77,000 compounds, 5.9% hits. T. cruzi beta-gal in NIH3T3, GalScreen luminescence, 90 h. inhibition, % at 8.34 µM. AID 624255;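 active means mean inhibition above about 93%, with at least 55% of replicates each passing it, limit read from the data, passing the limit was not always enough; inconclusive means only one of those two conditions holds; inactive means neither condition holds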
IDH1 R132H inh: inhibitors of human IDH1 R132H; inhibition, % at 10 µM; O75874; IDH1 R132H reductase, diaphorase/resazurin fluorescence, 60 min; 70,000 compounds, 0.18% hits; in the data active means inhibition above about 34%; inconclusive means no clear call, values can overlap the other calls; inactive means below about 11%;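 further: 0% = DMSO and 100% = no enzyme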
T cruzi growth-2: Trypanosoma cruzi proliferation inhibition. 5,600 compounds, 72% hits. T. cruzi beta-gal in NIH3T3, GalScreen luminescence, 90 h. shares compounds with T cruzi growth-1. AID 651739. inhibition, % at 8.35 µM;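 active means mean replicate inhibition above about 95% and at least 55% of replicates individually reaching it, limit read from the data; inconclusive means only one of the two criteria is met; inactive means neither criterion is met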
T cruzi growth-3: inhibitors of T. cruzi proliferation | AID 651740 | T. cruzi beta-gal in NIH3T3, GalScreen luminescence, 90 h | inhibition, % at 2.09 µM | shares compounds with T cruzi growth-1 | 5,600 compounds, 21% hits;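 active means mean inhibition above about 95%, with at least 55% of replicates also reaching it, limit read from the data; inconclusive means meets just one of the two conditions; inactive means meets neither condition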;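 further: plate controls were neutral control median for no effect and positive control median for full effect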
NIH3T3 tox: NIH/3T3 (mouse) viability loss; shares compounds with T cruzi growth-1; cytotoxicity (signal decrease), % at 8.35 µM; 5,600 compounds, 14% hits; NIH/3T3 viability, CellTiter-Glo ATP luminescence, 90 h;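 active means mean signal decrease across replicates above about 35% based on untreated-well scatter, with enough replicates individually passing, limit read from the data; inconclusive means no rule stated though some were filed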;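 further: 0% = median of neutral control wells and 100% = median of positive control wells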
3T3 cytotox 2: NIH/3T3 (mouse) viability loss. shares compounds with T cruzi growth-1. inhibition, % at 24.9 µM. NIH/3T3 viability, CellTiter-Glo ATP luminescence, 90 h. 5,600 compounds, 56% hits;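 active means mean loss of cell viability signal at or above a set limit, and enough replicates individually reaching it; inconclusive means meets only the mean limit or only the replicate share; inactive means meets neither condition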;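 further: 0% = median of neutral control wells and 100% = median of positive control wells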
* = called active by the depositor; ? = inconclusive; . = no result shown. Hits are enriched below; roughly 5.8% of the tested compounds scored in any of these assays.

SMILES | KDM4C inh | Pf Dd2 growth | T cruzi growth-1 | IDH1 R132H inh | T cruzi growth-2 | T cruzi growth-3 | NIH3T3 tox | 3T3 cytotox 2
Cc1ccc(-c2ccc([C@@H]3[C@@H](CO)N4CCCCN(C(=O)Nc5ccccc5)C[C@@H]34)cc2)cc1 | -1 | -14 | 110* | . | 106* | 72 | 26 | 104*
O=C(C1CCCC1)N1CCCCN2[C@H](CO)[C@@H](c3ccc(C#CC4CC4)cc3)[C@@H]2C1 | . | 0 | 113* | . | 99* | 74 | 19 | 17
CC(=O)N1[C@@H]2CN(S(=O)(=O)c3ccccc3)c3ccccc3[C@@H]2[C@@H]1CO | -3 | -2 | 49 | . | . | . | . | .
O=C(C1CC1)N1CCCCN2[C@H](CO)[C@@H](c3ccc(C#CC4CC4)cc3)[C@@H]2C1 | . | 23 | 105* | . | 98* | 70 | 20 | 37*
C[C@@H]1CCCCO[C@H](CN(C)C(=O)Nc2ccc(F)cc2)[C@@H](C)CN([C@H](C)CO)C(=O)c2cc(NC(=O)Nc3cccc4ccccc34)ccc2O1 | -1 | -23 | 72 | . | . | . | . | .
COc1ccc(S(=O)(=O)Nc2ccc3c(c2)C(=O)N([C@H](C)CO)C[C@@H](C)[C@@H](CN(C)S(=O)(=O)c2ccc(F)cc2)OCCCC[C@H](C)O3)cc1 | 0 | -57 | 95* | . | 108* | 33 | -7 | 5
COc1ccc(S(=O)(=O)N(C)C[C@H]2OCCCC[C@H](C)Oc3ccc(NC(=O)Nc4ccccc4)cc3C(=O)N([C@H](C)CO)C[C@@H]2C)cc1 | -1 | -38 | 53 | 0 | . | . | . | .
O=C(c1ccccc1)N1CC[C@H]2[C@H](CO)Nc3ccc(-c4ccccc4F)cc3[C@H]21 | 0 | -17 | 108* | . | 98* | 89 | 14 | 23
O=C(Nc1ccc2c(c1)OCO2)N[C@@H]1CC[C@H](CCNC(=O)C2CCOCC2)O[C@@H]1CO | 0 | . | . | 0 | . | . | . | .
Cc1ccc(-c2cnc3c(c2)C(=O)N([C@H](C)CO)C[C@H](C)[C@H](CN(C)C(=O)c2cccnc2)O3)cc1 | 0 | 6 | -36 | 0 | . | . | . | .
O=C(CC1NCCNC1=O)Nc1cccc(Cl)c1Cl (stereo unspecified) | . | . | . | 0 | . | . | . | .
O=C(C[C@@H]1C[C@H]2c3cc(NS(=O)(=O)c4ccc(F)cc4)ccc3O[C@H]2[C@@H](CO)O1)NCc1ccc(-c2ccccc2)cc1 | -7 | -18 | 92 | 0 | . | . | . | .
C[C@@H]1CN([C@H](C)CO)C(=O)c2cccc(NC(=O)C3CC3)c2O[C@H]1CN(C)Cc1ccc(C(=O)Nc2ccccc2N)cc1 | 2 | -46 | 102* | . | 110* | 93 | 6 | 30*
O=C(Nc1cccc(F)c1)N1CCCCN2[C@H](CO)[C@H](c3ccc(C#Cc4ccccc4)cc3)[C@H]2C1 | -2 | -63 | 71 | . | . | . | . | .
CCCC#Cc1ccc([C@H]2[C@@H](CO)N3CCCCN(S(=O)(=O)c4ccccc4C)C[C@H]23)cc1 | -2 | -73 | 108* | . | 103* | ? | 52* | 103*
C[C@H]1CN([C@@H](C)CO)S(=O)(=O)c2ccc(/C=C/c3ccccc3)cc2O[C@H]1CN(C)C(=O)c1ccncc1 | -7 | 5 | 106* | 0 | 109* | 86 | 44* | 70*
CCn1c(SCC(=O)Nc2ccc(F)c(Cl)c2)nnc1-c1ccc(Cl)cc1Cl | . | . | . | 0 | . | . | . | .
COCC(=O)Nc1ccc2c(c1)[C@H]1C[C@H](CC(=O)NCc3ccc(-c4ccccc4)cc3)O[C@@H](CO)[C@H]1O2 | -1 | 5 | 47 | -1 | . | . | . | .
COc1ccc(-c2ccc([C@H]3[C@@H](C#N)N(C(=O)NC4CCCCC4)[C@H]3CO)cc2)cc1 | -3 | -49 | 102* | . | 97* | 35 | 34 | 35*
C[C@@H]1CN([C@H](C)CO)C(=O)c2cccc(NC(=O)Nc3ccc(C(F)(F)F)cc3)c2O[C@@H]1CN(C)Cc1ccccc1 | -2 | -15 | 34 | . | . | . | . | .
C[C@@H]1CN([C@H](C)CO)C(=O)c2cccc(NC(=O)Nc3ccc4c(c3)OCO4)c2O[C@@H]1CN(C)Cc1ccc(Cl)c(Cl)c1 | 0 | -22 | 112 | . | . | . | . | .
